In brackets after ≈: the same amount, converted by molar mass.
How the values were obtained:
Format in all cases: functional
[1] = tested on: Staphylococcus aureus; test: Antibacterial activity against Staphylococcus aureus ATCC 29213 after 24 hrs by two fold serial dilution method; conditions: ATCC 29213, 24 h
Procedure, shortened: (§1)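 MICs determined by modified microbroth twofold dilution per NCCLS. Compounds were tested at 512, 256, 128, 64, 32, 16, 8, 4, 2, 1 and 0.5 µg/mL. Dilutions were inoculated and incubated at 37 °C for 24 h. A DMSO solvent control in test medium was run at the same dilutions.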

[2] = tested on: Staphylococcus aureus; test: Antibacterial activity against Methicillin-Resistant Staphylococcus aureus subsp. aureus N315 after 24 hrs by two fold serial dilution method; conditions: N315, 24 h
Procedure, shortened: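 Modified microbroth dilution following National Committee for Clinical Laboratory Standards methods. Twofold serial dilutions were set at 512, 256, 128, 64, 32, 16, 8, 4, 2, 1 and 0.5. Dilutions were inoculated with strain N315 and incubated at 37 °C for 24 h. A solvent control used medium with DMSO at the same dilutions. Read-out was the MIC.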

[3] = tested on: Bacillus subtilis; test: Antibacterial activity against Bacillus subtilis ATCC 21216 after 24 hrs by two fold serial dilution method; conditions: ATCC 21216, 24 h; procedure, shortened: as §1
[4] = tested on: Escherichia coli; test: Antibacterial activity against Escherichia coli ATCC 25922 after 24 hrs by two fold serial dilution method; conditions: ATCC 25922, 24 h; procedure, shortened: as §1
[5] = tested on: Pseudomonas aeruginosa; test: Antibacterial activity against Pseudomonas aeruginosa ATCC 27853 after 24 hrs by two fold serial dilution method; conditions: ATCC 27853, 24 h; procedure, shortened: as §1
[6] = tested on: Proteus vulgaris; test: Antibacterial activity against Proteus vulgaris ATCC 49027 after 24 hrs by two fold serial dilution method; conditions: ATCC 49027, 24 h; procedure, shortened: as §1
[7] = tested on: Candida albicans; test: Antifungal activity against Candida albicans ATCC 76615 after 24 hrs by two fold serial dilution method; conditions: ATCC 76615, 24 h
Procedure, shortened: (§2)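 Modified NCCLS microbroth dilution, with eleven compound concentrations from 0.5 to 512 µg/mL. Dilutions were inoculated and incubated at 35 °C for 24 h. MIC50 was taken as the first well showing about 50% growth reduction versus the drug-free well.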

[8] = tested on: Aspergillus fumigatus; test: Antifungal activity against Aspergillus fumigatus ATCC 96918 after 24 hrs by two fold serial dilution method; conditions: ATCC 96918, 24 h; procedure, shortened: as §2

SMILES | MIC50 [1] [mg/L] | MIC50 [2] [mg/L] | MIC50 [3] [mg/L] | MIC50 [4] [mg/L] | MIC50 [5] [mg/L] | MIC50 [6] [mg/L] | MIC50 [7] [mg/L] | MIC50 [8] [mg/L]
BrCCCCn1c2ccccc2c2ccccc21 | 256 (≈ 847 µM) | > 512 | > 512 | > 512 | 128 (≈ 424 µM) | > 512 | 512 (≈ 1690 µM) | > 512
c1ccc2c(c1)c1ccccc1n2CCCCn1cncn1 | 256 (≈ 882 µM) | > 512 | > 512 | 32 (≈ 110 µM) | 128 (≈ 441 µM) | > 512 | 2 (≈ 6.89 µM) | > 512
c1ccc2c(c1)c1ccccc1n2CCCCCCn1cncn1 | 32 (≈ 100 µM) | 64 (≈ 201 µM) | > 512 | 16 (≈ 50.2 µM) | 32 (≈ 100 µM) | > 512 | 2 (≈ 6.28 µM) | > 512
Clc1ccc(C[n+]2cnn(Cc3ccc(Cn4c5ccccc5c5ccccc54)cc3)c2)c(Cl)c1.[Cl-] | 2 | 8 | 2 | 2 | 4 | 8 | 32 | 64
c1ccc2c(c1)c1ccccc1n2Cc1ccc(Cn2c3ccccc3c3ccccc32)cc1 | 256 (≈ 586 µM) | > 512 | > 512 | > 512 | > 512 | > 512 | > 512 | > 512
c1ccc2c(c1)c1ccccc1n2CCCCn1c2ccccc2c2ccccc21 | > 512 | > 512 | > 512 | > 512 | > 512 | 64 (≈ 165 µM) | > 512 | > 512
c1ccc2c(c1)c1ccccc1n2CCCCCCn1c2ccccc2c2ccccc21 | 128 (≈ 307 µM) | > 512 | > 512 | > 512 | > 512 | > 512 | > 512 | 256 (≈ 615 µM)
c1ccc2c(c1)c1ccccc1n2CCCCn1ccnc1 | 2 (≈ 6.91 µM) | 4 (≈ 13.8 µM) | 4 (≈ 13.8 µM) | 8 (≈ 27.6 µM) | 1 (≈ 3.46 µM) | 1 (≈ 3.46 µM) | 16 (≈ 55.3 µM) | 64 (≈ 221 µM)
c1ccc2c(c1)c1ccccc1n2CCCCCCn1ccnc1 | 8 (≈ 25.2 µM) | 8 (≈ 25.2 µM) | 8 (≈ 25.2 µM) | 4 (≈ 12.6 µM) | 1 (≈ 3.15 µM) | 1 (≈ 3.15 µM) | 16 (≈ 50.4 µM) | 128 (≈ 403 µM)
c1ccc2c(c1)c1ccccc1n2Cc1ccc(Cn2cncn2)cc1 | 256 (≈ 756 µM) | > 512 | > 512 | 32 (≈ 94.6 µM) | > 512 | > 512 | 4 (≈ 11.8 µM) | > 512
BrCCCCCCn1c2ccccc2c2ccccc21 | 128 (≈ 388 µM) | > 512 | > 512 | > 512 | > 512 | > 512 | > 512 | 512 (≈ 1550 µM)
c1ccc2c(c1)c1ccccc1n2Cc1ccc(Cn2ccnc2)cc1 | 1 (≈ 2.96 µM) | 8 (≈ 23.7 µM) | 4 (≈ 11.9 µM) | 8 (≈ 23.7 µM) | 1 (≈ 2.96 µM) | 4 (≈ 11.9 µM) | 16 (≈ 47.4 µM) | > 512
BrCc1ccc(Cn2c3ccccc3c3ccccc32)cc1 | 128 (≈ 365 µM) | > 512 | 256 (≈ 731 µM) | 256 (≈ 731 µM) | 256 (≈ 731 µM) | 512 (≈ 1460 µM) | > 512 | > 512
O=C(N[C@H](CO)[C@H](O)c1ccc([N+](=O)[O-])cc1)C(Cl)Cl [CHLORAMPHENICOL] | 64 (≈ 198 µM) | 8 (≈ 24.8 µM) | > 512 | 64 (≈ 198 µM) | > 512 | 16 (≈ 49.5 µM) | – | –
OC(Cn1cncn1)(Cn1cncn1)c1ccc(F)cc1F [FLUCONAZOLE] | – | – | – | – | – | – | 0.5 (≈ 1.63 µM) | 512 (≈ 1670 µM)
CCn1cc(C(=O)O)c(=O)c2cc(F)c(N3CCNCC3)cc21 [NORFLOXACIN] | 8 (≈ 25.1 µM) | 1 (≈ 3.13 µM) | 1 (≈ 3.13 µM) | 0.5 (≈ 1.57 µM) | 2 (≈ 6.26 µM) | 1 (≈ 3.13 µM) | – | –

From ChEMBL document CHEMBL1155420, “Synthesis, antibacterial and antifungal activities of some carbazole derivatives” (2010)
